The values below come from ChEMBL document CHEMBL1135716, “A three-dimensional quantitative structure-activity relationship study of heparin-binding epidermal growth factor shedding inhibitors using comparative molecular field analysis” (J Med Chem, 2002).

This assay in a line: Heparin-binding epidermal growth factor (HB-EGF) shedding inhibition. The gist of the method: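 Cell-based shedding assay using HT-1080 fibrosarcoma transfectants that express human placental alkaline phosphatase-tagged HB-EGF. Cells were grown 24 h at 2×10^5/well in MEM with 10% FCS, washed, and preincubated 30 min with compound in MEM containing 1% DMSO. They were then stimulated with 60 nM TPA for 60 min. Supernatant was heated 10 min at 65 °C, then given p-nitrophenyl phosphate substrate (pH 9.8) for 2 h, and A405 was read. IC50 was taken from a concentration series.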
With `NS(=O)(=O)c1ccc(-c2ccc(S(=O)(=O)N3Cc4ccccc4C[C@@H]3C(=O)NO)cc2)cc1`, the IC50 (commonly the concentration needed to halve the response being measured) turned out to be 20000 nM.
With `O=C(NO)[C@H]1Cc2nccnc2CN1S(=O)(=O)c1ccc(Oc2ccc(Oc3ccccc3)cc2)cc1`, the IC50 stood at 6100 nM.
Compound `CSCCCOc1ccc(S(=O)(=O)N2Cc3nccnc3C[C@@H]2C(=O)NO)cc1` registered an IC50 of 100 nM.
For `COCCc1ccc(S(=O)(=O)N2Cc3nccnc3C[C@@H]2C(=O)NO)s1` the value was 3000 nM.
`O=C(NO)[C@H]1Cc2nccnc2CN1S(=O)(=O)c1ccc(OCCO)cc1` returned an IC50 of 1500 nM. Compared with the last compound, the IC50 is about 2-fold lower.
For `COc1ccc(S(=O)(=O)N2Cc3nccnc3C[C@@H]2C(=O)NO)cc1` the value was 350 nM; for `COc1ccc(S(=O)(=O)N2Cc3cc(O)c(O)cc3C[C@@H]2C(=O)NO)cc1`, 730 nM; for `Nc1ccc(S(=O)(=O)N2Cc3nccnc3C[C@@H]2C(=O)NO)cc1`, 1800 nM.
As for `O=C(NO)[C@H]1Cc2cc(O)c(O)cc2CN1S(=O)(=O)c1ccc(OCCCc2ccccc2)cc1`, the IC50 came to 990 nM.
Regarding `Cc1ccc(S(=O)(=O)N2Cc3cc(O)c(O)cc3C[C@@H]2C(=O)NO)s1`, the IC50 amounted to 5400 nM.
For `O=C(NO)[C@H]1Cc2nccnc2CN1S(=O)(=O)c1cccs1` the value was 960 nM.
In turn, `Nc1cccc(S(=O)(=O)N2Cc3ccccc3C[C@@H]2C(=O)NO)c1` gave a half-inhibitory concentration (IC50) of 1100 nM.
For `O=C(NO)[C@H]1Cc2cc(O)c(O)cc2CN1S(=O)(=O)c1cccs1` the value was 160 nM; for `COCCCOc1ccc(S(=O)(=O)N2Cc3cc(N)ccc3C[C@@H]2C(=O)NO)cc1`, 39 nM.
For `O=C(NO)[C@H]1Cc2nccnc2CN1S(=O)(=O)c1ccc(Oc2ccncc2)cc1` the value was 340 nM; for `O=C(NO)[C@H]1Cc2cc(O)c(O)cc2CN1S(=O)(=O)c1ccc(-c2ccccc2)cc1`, 1290 nM; for `CCCCCCS(=O)(=O)N1Cc2nccnc2C[C@@H]1C(=O)NO`, 4400 nM.
For `Cc1ccc(S(=O)(=O)N2Cc3ccccc3C[C@@H]2C(=O)NO)cc1` the value was 830 nM.
In the case of `C=Cc1ccc(S(=O)(=O)N2Cc3nccnc3C[C@@H]2C(=O)NO)cc1`, the half-inhibitory concentration (IC50) turned out to be 1100 nM.
For the compound `CCCCOc1ccc(S(=O)(=O)N2Cc3ccccc3C[C@@H]2C(=O)NO)cc1`, the IC50 was determined as 420 nM.
For `CN(C)CCCOc1ccc(S(=O)(=O)N2Cc3nccnc3C[C@@H]2C(=O)NO)cc1` the value was 18000 nM.
For `COc1ccc(S(=O)(=O)N2Cc3ccccc3C[C@@H]2C(=O)NO)cc1` the value was 280 nM; for `COc1ccc(CCS(=O)(=O)N2Cc3nccnc3C[C@@H]2C(=O)NO)cc1`, 6700 nM; for `O=C(NO)[C@H]1Cc2nccnc2CN1S(=O)(=O)c1ccc(C(F)(F)F)cc1`, 40000 nM.
The result for `O=C(NO)[C@H]1Cc2ccccc2CN1S(=O)(=O)c1ccccc1` reads 42 nM; that for `O=C(NO)[C@H]1Cc2cc(O)c(O)cc2CN1S(=O)(=O)c1ccc(Oc2cnccn2)cc1`, 820 nM.
Take `CCCOc1ccc(S(=O)(=O)N2Cc3cc(O)c(O)cc3C[C@@H]2C(=O)NO)cc1`: the IC50 was 630 nM.
For the compound `CCCCCC(=O)Nc1ccc(S(=O)(=O)N2Cc3nccnc3C[C@@H]2C(=O)NO)cc1`, the IC50 is 7700 nM.
As to `CCCOc1ccc(S(=O)(=O)N2Cc3nccnc3C[C@@H]2C(=O)NO)cc1`, the IC50 came out at 1000 nM.
With `CCOC(=O)COc1ccc(S(=O)(=O)N2Cc3nccnc3C[C@@H]2C(=O)NO)cc1`, the concentration for half-maximal inhibition (IC50) was found to be 1000 nM.
For the compound `O=C(NO)[C@H]1Cc2ccccc2CN1S(=O)(=O)c1cccs1`, the IC50 came to 340 nM.
For `CC(C)COCCCOc1ccc(S(=O)(=O)N2Cc3nccnc3C[C@@H]2C(=O)NO)cc1` the value was 560 nM.
The result for `COc1ccc(S(=O)(=O)N2Cc3cc(NC(=O)CN)ccc3C[C@@H]2C(=O)NO)cc1` reads 280 nM.
The result for `O=C(NO)[C@H]1Cc2nccnc2CN1S(=O)(=O)c1ccc([N+](=O)[O-])cc1` reads 70000 nM; that for `Cc1ccccc1S(=O)(=O)N1Cc2nccnc2C[C@@H]1C(=O)NO`, 12000 nM; that for `O=C(O)c1ccc(S(=O)(=O)N2Cc3nccnc3C[C@@H]2C(=O)NO)cc1`, 70000 nM.
Compound `Nc1ccc(Oc2ccc(S(=O)(=O)N3Cc4nccnc4C[C@@H]3C(=O)NO)cc2)cc1` returned an IC50 of 1000 nM.
The result for `COc1ccc(S(=O)(=O)N2Cc3cc(NC(=O)[C@H](N)Cc4ccccc4)ccc3C[C@@H]2C(=O)NO)cc1` reads 570 nM; that for `CCOC(=O)CCCOc1ccc(S(=O)(=O)N2Cc3nccnc3C[C@@H]2C(=O)NO)cc1`, 1100 nM.
The compound `COc1ccc(S(=O)(=O)N2Cc3cc(N(CC(=O)O)CC(=O)O)ccc3C[C@@H]2C(=O)NO)cc1` displayed a 50% inhibitory concentration (IC50) of 360 nM.
In turn, `CCCCOCCCOc1ccc(S(=O)(=O)N2Cc3nccnc3C[C@@H]2C(=O)NO)cc1` had an IC50 of 260 nM.
For `COc1ccc(S(=O)(=O)N2Cc3cc(N)ccc3C[C@@H]2C(=O)NO)cc1` the value was 190 nM.
For `Nc1ccc2c(c1)CN(S(=O)(=O)c1ccc(Oc3ncccn3)cc1)[C@@H](C(=O)NO)C2` the value was 4500 nM.
The result for `Cc1ccc(S(=O)(=O)N2Cc3nccnc3C[C@@H]2C(=O)NO)cc1` reads 2700 nM; that for `C#Cc1ccc(S(=O)(=O)N2Cc3nccnc3C[C@@H]2C(=O)NO)cc1`, 130 nM.
`O=C(NO)[C@H]1Cc2nccnc2CN1S(=O)(=O)c1ccc(-c2ccccc2)cc1` displayed an IC50 of 1500 nM.
For `O=C(NO)[C@H]1Cc2nccnc2CN1S(=O)(=O)c1ccc(OCCCBr)cc1` the value was 600 nM; for `O=C(NO)[C@H]1Cc2nccnc2CN1S(=O)(=O)c1ccc(Oc2cnccn2)cc1`, 110 nM.
For `O=C(NO)[C@H]1Cc2nccnc2CN1S(=O)(=O)c1cccnc1` the value was 6900 nM; for `CC(C)c1ccc(S(=O)(=O)N2Cc3ccccc3C[C@@H]2C(=O)NO)cc1`, 5500 nM; for `Nc1ccc2c(c1)CN(S(=O)(=O)c1ccc(Oc3ccccc3)cc1)[C@@H](C(=O)NO)C2`, 490 nM.
For `CS(=O)(=O)CCCOc1ccc(S(=O)(=O)N2Cc3nccnc3C[C@@H]2C(=O)NO)cc1` the value was 1800 nM; for `O=C(NO)[C@H]1Cc2nccnc2CN1S(=O)(=O)c1ccc(OCCCc2ccccc2)cc1`, 630 nM.
Compound `CCOCCCOc1ccc(S(=O)(=O)N2Cc3cc(O)c(O)cc3C[C@@H]2C(=O)NO)cc1` had an IC50 of 210 nM. Compared with the last compound, the IC50 is about 3-fold lower.
